Data set [1] has as its system Human immunodeficiency virus 1. Briefly: Antiviral activity against HIV1 harboring wild type reverse transcriptase infected in human MT4 cells. As to conditions: Human immunodeficiency virus 1, MT4. It counts as functional, organism-based.
The subject of data set [2] is Human immunodeficiency virus 1. As to the kind of experiment: Antiviral activity against HIV1 harboring reverse transcriptase Y181C mutant infected in human MT4 cells. It counts as functional, organism-based. As to conditions: Human immunodeficiency virus 1, MT4.
In data set [3] the test system is Human immunodeficiency virus 1. As to the kind of experiment: Antiviral activity against HIV1 harboring reverse transcriptase K101N/Y181C double mutant infected in human MT4 cells. It counts as functional, organism-based. As to conditions: Human immunodeficiency virus 1, MT4.
Data set [4] relates to Human immunodeficiency virus 1. As to the kind of experiment: Antiviral activity against HIV1 harboring reverse transcriptase K101N mutant infected in human MT4 cells. In kind it is functional, organism-based. As to conditions: Human immunodeficiency virus 1, MT4.
The test system of data set [5] is Human immunodeficiency virus 2. Briefly: Antiviral activity against HIV2 ROD infected in human MT4 cells assessed as protection against virus-induced cytopathic effect after 5 days by MTT assay. In kind it is functional, organism-based. As to conditions: Human immunodeficiency virus 2, ISOLATE ROD, MT4, 120 h. In outline: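 MT-4 cells resuspended at 6 × 10⁵ cells/mL after centrifugation at 200 g for 5 min. HIV-2 (ROD) added at 100-300 CCID₅₀. Test compound given as serial five-fold dilutions, triplicate wells. Viability of infected cells measured spectrophotometrically by MTT after 5 days. EC₅₀ = concentration giving 50% protection against viral cytopathic effect.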
On the technique in general: Cytopathic effects are the visible damage that an infection or toxin causes in cultured cells.

The target of data set [6] is Human immunodeficiency virus type 1 reverse transcriptase (Human immunodeficiency virus 1, UniProt Q72547). Briefly: Inhibition of HIV1 reverse transcriptase assessed as inhibition of biotinylated dUTP incorporation after 1 hr by ELISA. The method, boiled down: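 Recombinant HIV-1 RT kit (colorimetric ELISA). Poly(A)·oligo(dT)₁₅ template/primer with DIG-dUTP, biotin-dUTP and dTTP, ±inhibitor, 1 h at 37 °C. Product captured on streptavidin plate (1 h, 37 °C), then anti-DIG-POD (1 h, 37 °C), ABTS developed at 25 °C, A405 read. IC₅₀ = concentration inhibiting biotin-dUTP incorporation by 50%.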
For orientation: ELISA stands for enzyme-linked immunosorbent assay.

Data set [7] concerns Human immunodeficiency virus 1. As to the kind of experiment: Antiviral activity against HIV1 3B harboring wild type reverse transcriptase infected in human MT4 cells assessed as protection against virus-induced cytopathic effect after 5 days by MTT assay. It counts as functional, organism-based. As to conditions: Human immunodeficiency virus 1, 3B, MT4, 120 h. In outline:
(§1)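 MT-4 cells, growing exponentially, were spun and resuspended at 6 × 10⁵ cells/mL. They were infected at the start together with compound, given as serial five-fold dilutions in triplicate wells, with mock-infected wells run in parallel. Viability was read by MTT after 5 days. EC₅₀ is the concentration giving 50% protection against viral cytopathic effect.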

Data set [8] in a line: Cytotoxicity against human MT4 cells after 5 days by MTT assay. It counts as cell-based. In outline: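 Exponentially growing MT-4 cells resuspended at 6 × 10⁵ cells/mL and exposed to serial five-fold compound dilutions in triplicate, mock-infected alongside infected wells. Viability read by MTT assay at day 5. CC₅₀ = concentration reducing mock-infected cell viability by 50%.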
(In general: Formazan colour is commonly taken as a measure of viable cells.)

The test system of data set [9] is Human immunodeficiency virus 1. As to the kind of experiment: Antiviral activity against HIV1 RES056 harboring reverse transcriptase K103N/Y181C double mutant infected in human MT4 cells assessed as protection against virus-induced cytopathic effect after 5 days by MTT assay. As to conditions: Human immunodeficiency virus 1, RES056, MT4, 120 h. In kind it is functional, organism-based. The method, boiled down: as §1

Data set [10] can be described thus: Selectivity index, ratio of CC50 for human MT4 cells to EC50 for HIV1 3B. It counts as toxicity, cell-based. Particulars: read-out: Ratio CC50/EC50. In outline:
(§2)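 Selectivity index is CC₅₀/EC₅₀. Both values come from the same MTT assay in MT-4 cells: mock-infected and virus-infected (100-300 CCID₅₀) wells were run in parallel and read at day 5.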

Data set [11] in a line: Selectivity index, ratio of CC50 for human MT4 cells to EC50 for HIV2 ROD. In kind it is toxicity, cell-based. As to conditions: read-out: Ratio CC50/EC50. The method, boiled down: as §2
The nature of data set [12]: Selectivity index, ratio of CC50 for human MT4 cells to EC50 for HIV1 RES056. In kind it is toxicity, cell-based. As to conditions: read-out: Ratio CC50/EC50. In outline:
as §2

Each structure is given as a SMILES string. pEC50, pIC50: −log10 of the molar value.

`Cc1cc(C)cc(Oc2c(CSCc3ccco3)c(C)[nH]c(=O)c2I)c1`: the pEC50 was 8.70 in [1], 8.30 in data set [2], 8.40 in data set [3] and 9.00 in data set [4].

In the case of `Cc1cc(C#N)cc(C)c1Oc1nc(Nc2ccc(C#N)cc2)nc(N)c1Br` [ETRAVIRINE], the values for the pEC50 in [3] and in data set [4] were 8.37 and 8.92, respectively.

As to `Cc1cc(C#N)cc(C)c1Oc1cc(Nc2ccc(C#N)cc2)[nH]c(=O)c1`, the pEC50 in [5] was < 4.60; in [7] it was 6.82; in [9], < 4.60. The pIC50 in data set [6] was 5.28. In data set [8], this compound gave a CC50 at 120 h of 25000 nM. In addition, the values for the selectivity ratio in [10], in data set [11] and in data set [12] were 166, < 1 and < 1, respectively.

By pEC50 is commonly meant −log10 of the EC50, conventionally taken in molar units. A word on the pIC50: it is the negative decadic logarithm of the IC50, by convention in mol/L. By CC50 is commonly meant the concentration at which the toxic effect on the cells reaches its halfway point.

The record behind these values is ChEMBL document CHEMBL3120159, “Discovery of 2-pyridone derivatives as potent HIV-1 NNRTIs using molecular hybridization based on crystallographic overlays” (Bioorg Med Chem, 2014).
